The text below walks through data of ChEMBL document CHEMBL1122273, “5-sulfamoylorthanilic acids, a sulfonamide series with salidiuretic activity” (J Med Chem, 1983).

The structures appear in SMILES notation. The source made the active and inactive calls. The rule behind the calls is not given here.

Assay [1] deals with Rattus norvegicus. Kind of assay: Saluretic activity on the basis of the 50 mg/kg perorally rat assay; Compound is found to be moderately active. It is filed as functional, organism-based. Set-up: dose 50 mg/kg. In a few lines:
(§1)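 Rats deprived of food 24 h, water ad libitum, dosed 50 mg/kg by stomach tube as suspension in 2% starch, no extra water load. Groups of three in diuresis funnels; urine over first 5 h collected. Na⁺ and K⁺ by flame photometry, Cl⁻ argentometrically; expressed as mequiv/kg.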

Assay [2] is filed under the species Rattus norvegicus. Kind of assay: Saluretic activity in the rat measured as concentration of chloride in urine. The class given is functional. In a few lines:
as §1

Assay [3] has as its system Canis familiaris. Description: Saluretic activity on the basis of the 1.56 mg/Kg perorally dog assay; Compound is found to be highly active. It is filed as functional, organism-based. The conditions noted are these: Canis lupus familiaris. The procedure, abridged:
(§2)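 Male beagles trained to rest on a table and to accept stomach tube and catheter. Food withdrawn 24 h before, tap water ad libitum. Bladder emptied by catheter, then 20 mL/kg tap water by stomach tube. Catheterized hourly up to 8 h with 4 mL/kg water orally each time; first 2 h urine served as control. Oral dosing after second catheterization. Pooled 1–6 h urine; Na⁺/K⁺ by flame photometry, Cl⁻ argentometrically.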

A short description of assay [4]: It is the ratio, measured as saluretic activity in the dog as concentration of Cl- in urinary excretion (dose 1.56 mg/Kg, perorally) to that of (Na+)+(K+). The class given is functional, Urine. The procedure, abridged:
(§3)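 Trained male beagles, fasted 24 h with tap water ad libitum. Bladder emptied by catheter, then 20 mL/kg tap water by stomach tube, with 4 mL/kg water at each hourly catheterization up to 8 h. The first 2 h of urine served as control. Oral dosing came after the second catheterization, and 1–6 h urine was pooled. Na⁺ and K⁺ were measured by flame photometry, Cl⁻ argentometrically, in mequiv/kg.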

Assay [5] is filed under the species Rattus norvegicus. Description: Saluretic activity in the rat measured as concentration of K+ in urine. It is filed as functional. In a few lines:
as §1

Assay [6] relates to Canis familiaris. Description: Saluretic activity in the dog measured as concentration of Cl- in urinary excretion (2 animals/dose) at (dose 1.56 mg/Kg, perorally). It is filed as functional, Canis lupus familiaris, Urine. In a few lines: (§4)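 Male beagles trained to the procedures, food withdrawn 24 h before, tap water ad libitum. Bladder emptied by catheter, then 20 mL/kg tap water by stomach tube, plus 4 mL/kg orally at each hourly catheterization up to 8 h. The first 2 h of urine served as control. Compound given orally after the second catheterization. Urine from 1–6 h post-dose pooled; Na⁺ and K⁺ by flame photometry, Cl⁻ argentometrically, in mequiv/kg.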

The species named for assay [7] is Rattus norvegicus. Kind of assay: Diuretic activity in the rats, determined by a modified Lipschitz test. It is filed as functional, Urine. The procedure, abridged:
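Modified Lipschitz test: rats deprived of water 24 h, grouped in threes of similar weight in diuresis funnels. Oral dose of 50 mg/kg, suspended in 2% starch solution, by stomach tube.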

Assay [8] concerns Canis familiaris. Kind of assay: Saluretic activity in the dog measured as concentration of K+ in urinary excretion (2 animals/dose) at (dose 1.56 mg/Kg, perorally). It is filed as functional, Canis lupus familiaris, Urine. In a few lines: as §4
Assay [9] concerns Canis familiaris. Kind of assay: Diuretic activity in the dog (2 animals/dose) at (dose 1.56 mg/Kg), when administered perorally. It is filed as functional, Canis lupus familiaris, Urine. In a few lines:
as §3

Assay [10] relates to Canis familiaris. Description: Saluretic activity in the dog measured as concentration of Na+ in urinary excretion (2 animals/dose) at (dose 1.56 mg/Kg, perorally). The class given is functional, Canis lupus familiaris, Urine. In a few lines:
as §2

The nature of assay [11]: It is the ratio, measured as saluretic activity in the dog as concentration of Na+ in urinary excretion (dose 1.56 mg/Kg, perorally) to that of K. The class given is functional, Urine. In a few lines: as §3
The species entered for assay [12] is Rattus norvegicus. Description: Saluretic activity in the rat measured as concentration of Na+ in urine. It is filed as functional. In a few lines:
as §1

In assay [13] the test system is Canis familiaris. Kind of assay: Salidiuretic activity in the dog measured as concentration of K+ in urinary excretion (2 animals/dose) at (dose 1.56 mg/Kg, perorally). The class given is functional, Canis lupus familiaris, Urine. In a few lines:
as §4

Assay [14] concerns Canis familiaris. Kind of assay: Salidiuretic activity in the dog measured as concentration of Cl - in urinary excretion (2 animals/dose) at (dose 1.56 mg/Kg, perorally). It is filed as functional, Canis lupus familiaris, Urine. In a few lines: as §4

For the molecule `NCc1cccs1.NS(=O)(=O)c1cc(S(=O)(=O)O)c(NCc2cccs2)cc1Cl`, the Saldiuretic activity entry in [1] was “Weak activity”; in [6], 2.76 m equiv 6hr-1 kg-1. The Saluretic activity in assay [2] is on record as 3.3 m equiv 5hr-1 kg-1; in assay [5], 1.7 m equiv 5hr-1 kg-1; in assay [8], 0.55 m equiv 6hr-1 kg-1; in assay [10], 2.33 m equiv 6hr-1 kg-1; in [12], 2.7 m equiv 5hr-1 kg-1. Further, the Saldiuretic activity entry in assay [3] was “Active”. Moreover, the Ratio amounted to 0.95 in [4] and 4.2 in assay [11]. The Diuretic activity amounted to 1 mL/kg in assay [7] and 44.5 ml kg-1 6hr-1 in assay [9].
As for `NS(=O)(=O)c1cc(S(=O)(=O)[O-])c(NCCc2ccco2)cc1Cl.[Na+]`, the Saluretic activity in assay [2] is 6.1 m equiv 5hr-1 kg-1; in assay [5], 1.8 m equiv 5hr-1 kg-1; in [10] it was 0.56 m equiv 6hr-1 kg-1; in assay [12], 4.6 m equiv 5hr-1 kg-1. For the same molecule, the figures for the Diuretic activity in assay [7] and in assay [9] were 1.9 mL/kg and 29.3 ml kg-1 6hr-1, respectively. Further, the Saldiuretic activity in assay [13] was 0.15 m equiv 6hr-1 kg-1; in [14], 0.76 m equiv 6hr-1 kg-1.
